Legend:
[1] = system: MOLT-4; test: In vitro inhibitory activity against MOLT-4 T-cell leukemia cell AICAR transformylase; format: functional, cell-based, Homo sapiens; conditions: for IC50: Homo sapiens, MOLT-4
[2] = system: MCF7; test: In vitro inhibition of growth of MCF-7 human breast adenocarcinoma using 72 hours continuous exposure; format: functional, cell-based
Outline: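 ATCC MCF-7 cells grown in RPMI 1640 with 10 nM calcium leucovorin as folate source, 10% dialyzed fetal calf serum, penicillin, streptomycin and sodium pyruvate (110 μg/mL). Cells seeded at 15000/well, preincubated 24 h at 37 °C, then exposed 72 h (37 °C, 5% CO2), triplicate per concentration. Growth read by MTT reduction, formazan dissolved in DMSO, A570 (reference 750 nm), against a cell-number standard curve.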

[3] = system: MOLT-4; test: Compound was evaluated for inhibition of [3H]methotrexate uptake into MOLT-4 cells; format: functional, cell-based; conditions: Homo sapiens
[4] = molecular target: GAR transformylase (Sus scrofa); test: In vitro inhibition of hog liver GAR transformylase with (6R)-10-formyl-FH4 as cofactor

Compound	Inhibition [1] [%]	IC50 [2] [µM]	IC50 [3] [µM]	IC50 [1] [µM]	IC50 [4] [µM]
Nc1ncnc(O)c1CCCNc1ccc(C(=O)NC(CCC(=O)O)C(=O)O)cc1 (stereo unspecified)	26	> 50	2	–	–
Nc1nc(N)c(CCCCNc2ccc(C(=O)NC(CCC(=O)O)C(=O)O)cc2)c(O)n1 (stereo unspecified)	–	5	1.5	–	–
COc1cc(C(=O)NC(CCC(=O)O)C(=O)O)ccc1NCCCc1c(N)nc(N)nc1O (stereo unspecified)	–	5	1	–	–
Nc1nc(N)c(CCCSc2ccc(C(=O)NC(CCC(=O)O)C(=O)O)cc2)c(O)n1 (stereo unspecified)	–	0.023	0.8	25.8	–
Nc1nc(N)c(CCCNc2ccc(C(=O)NC(CCC(=O)O)C(=O)O)cc2F)c(O)n1 (stereo unspecified)	–	0.063	1	133	–
Nc1nc(N)c(CCCOc2ccc(C(=O)NC(CCC(=O)O)C(=O)O)cc2)c(O)n1 (stereo unspecified)	–	0.085	1.1	–	–
Nc1nc(N)c(CCCNc2ccc(C(=O)NC(CCC(=O)O)C(=O)O)c(Cl)c2)c(O)n1 (stereo unspecified)	–	0.115	0.7	182	–
Nc1nc(O)c2c(n1)NCC(CCc1ccc(C(=O)NC(CCC(=O)O)C(=O)O)cc1)C2 (stereo unspecified)	–	0.018	1.5	–	–
Nc1nc(N)c(CCCCc2ccc(C(=O)N[C@@H](CCC(=O)O)C(=O)O)cc2)c(=O)[nH]1 [DIDEAZAACYCLOTETRAHYDROFOLIC ACID]	–	0.061	0.9	–	–
Cc1cc(C(=O)NC(CCC(=O)O)C(=O)O)ccc1NCCCc1c(N)nc(N)nc1O (stereo unspecified)	–	0.25	1.3	–	–
Nc1nc(N)c(CCCNc2ccc(C(=O)N[C@@H](CCC(=O)O)C(=O)O)cc2)c(O)n1	–	–	1.2	–	3
Nc1nnc(C2CCN(c3ccc(C(=O)NC(CCC(=O)O)C(=O)O)cc3)C2=O)c(O)n1 (stereo unspecified)	–	> 100	> 100	–	–
Nc1nc(N)c(CCCNc2ccc(C(=O)NC(CCC(=O)O)C(=O)O)c(F)c2)c(O)n1 (stereo unspecified)	–	0.033	0.7	79.3	–
